Assay [1] concerns the target T1, Angiotensin-converting enzyme (Rattus norvegicus) (UniProt P47820).
T1 sequence (whole entry): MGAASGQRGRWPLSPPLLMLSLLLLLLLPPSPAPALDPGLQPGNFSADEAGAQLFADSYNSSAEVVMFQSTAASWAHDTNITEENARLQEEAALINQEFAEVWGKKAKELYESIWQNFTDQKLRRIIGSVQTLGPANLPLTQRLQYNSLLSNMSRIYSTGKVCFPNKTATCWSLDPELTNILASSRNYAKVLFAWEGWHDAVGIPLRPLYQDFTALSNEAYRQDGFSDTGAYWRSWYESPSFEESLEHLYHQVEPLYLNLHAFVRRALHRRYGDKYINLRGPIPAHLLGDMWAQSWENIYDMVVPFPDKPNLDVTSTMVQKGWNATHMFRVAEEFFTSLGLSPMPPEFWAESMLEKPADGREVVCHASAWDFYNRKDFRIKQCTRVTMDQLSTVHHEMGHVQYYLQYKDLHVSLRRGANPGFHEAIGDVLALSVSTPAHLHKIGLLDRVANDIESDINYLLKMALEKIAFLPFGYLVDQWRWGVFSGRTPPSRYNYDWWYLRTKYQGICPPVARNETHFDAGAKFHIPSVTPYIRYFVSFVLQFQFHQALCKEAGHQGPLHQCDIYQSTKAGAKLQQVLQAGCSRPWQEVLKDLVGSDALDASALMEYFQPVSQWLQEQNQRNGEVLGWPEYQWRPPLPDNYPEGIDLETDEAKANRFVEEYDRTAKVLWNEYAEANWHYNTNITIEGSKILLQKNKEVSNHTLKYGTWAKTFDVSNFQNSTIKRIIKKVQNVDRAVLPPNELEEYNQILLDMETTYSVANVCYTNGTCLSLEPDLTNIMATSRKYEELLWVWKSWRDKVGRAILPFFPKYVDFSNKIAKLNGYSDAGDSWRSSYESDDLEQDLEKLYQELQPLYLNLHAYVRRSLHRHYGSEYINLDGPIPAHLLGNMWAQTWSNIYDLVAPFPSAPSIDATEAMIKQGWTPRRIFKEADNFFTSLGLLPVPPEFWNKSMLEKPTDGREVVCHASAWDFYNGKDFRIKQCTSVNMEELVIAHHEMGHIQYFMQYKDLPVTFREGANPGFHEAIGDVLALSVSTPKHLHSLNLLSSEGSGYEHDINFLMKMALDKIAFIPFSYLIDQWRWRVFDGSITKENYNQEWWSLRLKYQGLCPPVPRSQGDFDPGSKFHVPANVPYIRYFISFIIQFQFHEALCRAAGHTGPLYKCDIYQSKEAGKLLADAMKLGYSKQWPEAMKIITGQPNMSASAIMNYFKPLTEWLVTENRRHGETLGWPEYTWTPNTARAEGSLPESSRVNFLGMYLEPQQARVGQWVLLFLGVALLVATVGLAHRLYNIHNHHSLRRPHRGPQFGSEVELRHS
Kind of assay: Compound was tested for plasma inhibition of Angiotensin I converting enzyme activity in the conscious rat. Expressed as Inhibition of AI pressor response at 2 hr at a dose of 13.7 mg/kg po. Format: organism-based. Further details: dose 13.7 mg/kg. In short, it runs like this:
(§1)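 Male conscious normotensive Sprague-Dawley rats (275-390 g), given femoral arterial and venous catheters under methohexital sodium (75 mg/kg ip) anesthesia. Next day, pressor responses to three angiotensin-I challenges (300 ng/kg iv) recorded by direct arterial pressure. Compound then dosed orally, and AI challenge repeated at set times. Each post-dose response compared with the mean of the three baseline responses, giving % inhibition.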

The target in assay [2] is T1, Angiotensin-converting enzyme (Rattus norvegicus). Description: Compound was tested for plasma inhibition of Angiotensin I converting enzyme activity in the conscious rat. Expressed as Inhibition of AI pressor response at 4 hr at a dose of 13.7 mg/kg po. Further details: dose 13.7 mg/kg. It is filed as organism-based. In short, it runs like this: (§2)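 Male conscious normotensive Sprague-Dawley rats (275-390 g), prepared under methohexital sodium (75 mg/kg ip) with femoral arterial and venous catheters. The next day, pressor responses to three angiotensin-I challenges (300 ng/kg iv) were recorded. Compound was then given orally and angiotensin-I challenges were repeated at set times. Percent inhibition is relative to the mean of the three baseline responses.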

The target is the same in assay [3]. Description: Compound was tested for plasma inhibition of Angiotensin I converting enzyme activity in the conscious rat. Expressed as Inhibition of AI pressor response at 1 hr at a dose of 13.7 mg/kg po. It is filed as organism-based. More on the design: dose 13.7 mg/kg. In a few lines: as §1
Assay [4] relates to Rattus norvegicus. Description: Plasma ANF Concentration in the Conscious Rat at a dose of 13.7(po)mg/kg at 2 h. Format: functional. In a few lines:
(§3)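 Male Sprague-Dawley rats (275-390 g), catheterized in femoral artery and vein under ketamine (150 mg/kg)/acepromazine, tethered and recovered 24 h, studied conscious. Continuous iv rat ANF(99-126) infusion at 450 ng/kg/min for 5 h; baseline blood at 60 min, then oral dosing, sampling at 30-240 min.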

In assay [5] the target is T1, Angiotensin-converting enzyme (Rattus norvegicus). Kind of assay: Compound was tested for plasma inhibition of Angiotensin I converting enzyme activity in the conscious rat. Expressed as Inhibition of AI pressor response at 6 hr at a dose of 13.7 mg/kg po. Format: organism-based. More on the design: dose 13.7 mg/kg. In a few lines:
as §2

Assay [6] relates to Rattus norvegicus. Description: Plasma ANF Concentration in the Conscious Rat at a dose of 13.7(po)mg/kg at 4 h. Format: functional. In short, it runs like this:
as §3

The subject of assay [7] is Rattus norvegicus. Kind of assay: Plasma ANF Concentration in the Conscious Rat at a dose of 13.7(po)mg/kg at 1 h. It is filed as functional. In a few lines: as §3
Assay [8] concerns Rattus norvegicus. Kind of assay: Plasma ANF Concentration in the Conscious Rat at a dose of 13.7(po)mg/kg at 0.5 h. Format: functional. In a few lines:
as §3

Assay [9] concerns Rattus norvegicus. Kind of assay: Plasma ANF Concentration in the Conscious Rat at a dose of […]. It is filed as functional. As to conditions: in the assay text read “12.7(po)mg/kg” for “12.4(po)mg/kg”. In short, it runs like this: (§4)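 Male Sprague-Dawley rats (275-390 g) received femoral artery and vein catheters under ketamine (150 mg/kg)/acepromazine and recovered for 24 h, tethered, before study conscious. ratANF(99-126) was infused at 450 ng/kg/min iv for 5 h. Baseline blood was drawn at 60 min into the infusion, then compound was given po.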

Assay [10] concerns the target T1, Angiotensin-converting enzyme (Rattus norvegicus). Kind of assay: Compound was tested for plasma inhibition of Angiotensin I converting enzyme activity in the conscious rat. Expressed as Inhibition of AI pressor response at 2 hr at a dose of 12.7 mg/kg po. It is filed as organism-based. Further details: dose 12.7 mg/kg. In a few lines: as §1
The target is the same in assay [11]. Description: Compound was tested for plasma inhibition of Angiotensin I converting enzyme activity in the conscious rat. Expressed as Inhibition of AI pressor response at 6 hr at a dose of 12.7 mg/kg po. It is filed as organism-based. Further details: dose 12.7 mg/kg. In a few lines:
as §2

The subject of assay [12] is Rattus norvegicus. Description: Plasma ANF Concentration in the Conscious Rat at a dose of 12.7(po)mg/kg at 0.5 h. It is filed as functional. In a few lines:
as §4

The test system of assay [13] is Rattus norvegicus. Description: Plasma ANF Concentration in the Conscious Rat at a dose of 12.7(po)mg/kg at 4 h. It is filed as functional. In short, it runs like this: as §4
For assay [14], the target named is T1, Angiotensin-converting enzyme (Rattus norvegicus). Kind of assay: Compound was tested for plasma inhibition of Angiotensin I converting enzyme activity in the conscious rat. Expressed as Inhibition of AI pressor response at 4 hr at a dose of 12.7 mg/kg po. Further details: dose 12.7 mg/kg. Format: organism-based. In a few lines:
as §1

Assay [15] deals with Rattus norvegicus. Kind of assay: Plasma ANF Concentration in the Conscious Rat at a dose of 12.7(po)mg/kg at 1 h. It is filed as functional. In a few lines:
as §4

Assay [16] deals with T1, Angiotensin-converting enzyme (Rattus norvegicus). Kind of assay: Compound was tested for plasma inhibition of Angiotensin I converting enzyme activity in the conscious rat. Expressed as Inhibition of AI pressor response at 1 hr at a dose of 12.7 mg/kg po. It is filed as organism-based. Further details: dose 12.7 mg/kg. In short, it runs like this: as §1
Assay [17] shares this target. Description: Compound was tested for plasma inhibition of Angiotensin I converting enzyme activity in the conscious rat. Expressed as Inhibition of AI pressor response at 6 hr at a dose of 12.4 mg/kg po. It is filed as organism-based. More on the design: dose 12.4 mg/kg. In short, it runs like this: as §2
Assay [18] has the same target. Kind of assay: Compound was tested for plasma inhibition of Angiotensin I converting enzyme activity in the conscious rat. Expressed as Inhibition of AI pressor response at 2 hr at a dose of 12.4 mg/kg po. Format: organism-based. More on the design: dose 12.4 mg/kg. In short, it runs like this:
as §1

Assay [19] has the same target. Kind of assay: Compound was tested for plasma inhibition of ACE activity in the conscious rat. Expressed as Inhibition of AI pressor response at 1 hr at a dose of 12.4 mg/kg po. Format: organism-based. More on the design: dose 12.4 mg/kg. In short, it runs like this: as §1
Assay [20] has the same target. Description: Compound was tested for plasma inhibition of Angiotensin I converting enzyme activity in the conscious rat. Expressed as Inhibition of AI pressor response at 4 hr at a dose of 12.4 mg/kg po. It is filed as organism-based. More on the design: dose 12.4 mg/kg. In short, it runs like this:
as §1

As to `CCN(CC)C(=O)COC(=O)[C@H](Cc1ccc(OC)cc1)NC(=O)C1(NC(=O)[C@H](SC(C)=O)C(C)C)CCCC1`, the inhibition in [1] was found to be 86%; in assay [2], 73%; in assay [3], 88%; in [5], 64%. Besides, the Control in the assay on Rattus norvegicus [4] is listed as 215%; in the assay with Rattus norvegicus [6], 264%; in the assay with Rattus norvegicus [7], 187%; in the assay with Rattus norvegicus [8] it was 159%.

Turning to `CC(=O)S[C@@H](C(=O)NC1(C(=O)N[C@@H](Cc2ccc(O)cc2)C(=O)OCCC(C)C)CCCC1)C(C)C`, the Control is given as 236% with Rattus norvegicus [9], 178% in the assay on Rattus norvegicus [12], 251% in the assay with Rattus norvegicus [13] and 235% with Rattus norvegicus [15]. Also, the inhibition was 77% in assay [10], 60% in assay [11], 77% in assay [14] and 83% in [16].

Regarding `CCOC(=O)[C@H](Cc1ccc(OCC)cc1)NC(=O)C1(NC(=O)[C@H](SC(C)=O)C(C)C)CCCC1`, the inhibition amounted to 70% in [17], 76% in assay [18], 88% in assay [19] and 73% in [20].

As a reminder, the inhibition is the drop in the measured response relative to a control, in per cent. A low value points to a weak effect.
